Measurements as given in ChEMBL document CHEMBL1687899, “Structure-activity relationships in nucleotide oligomerization domain 1 (Nod1) agonistic γ-glutamyldiaminopimelic acid derivatives” (J Med Chem, 2011).

Target: T1, Nucleotide-binding oligomerization domain-containing protein 1 (Homo sapiens, UniProt Q9Y239)
T1 sequence (Q9Y239 whole entry): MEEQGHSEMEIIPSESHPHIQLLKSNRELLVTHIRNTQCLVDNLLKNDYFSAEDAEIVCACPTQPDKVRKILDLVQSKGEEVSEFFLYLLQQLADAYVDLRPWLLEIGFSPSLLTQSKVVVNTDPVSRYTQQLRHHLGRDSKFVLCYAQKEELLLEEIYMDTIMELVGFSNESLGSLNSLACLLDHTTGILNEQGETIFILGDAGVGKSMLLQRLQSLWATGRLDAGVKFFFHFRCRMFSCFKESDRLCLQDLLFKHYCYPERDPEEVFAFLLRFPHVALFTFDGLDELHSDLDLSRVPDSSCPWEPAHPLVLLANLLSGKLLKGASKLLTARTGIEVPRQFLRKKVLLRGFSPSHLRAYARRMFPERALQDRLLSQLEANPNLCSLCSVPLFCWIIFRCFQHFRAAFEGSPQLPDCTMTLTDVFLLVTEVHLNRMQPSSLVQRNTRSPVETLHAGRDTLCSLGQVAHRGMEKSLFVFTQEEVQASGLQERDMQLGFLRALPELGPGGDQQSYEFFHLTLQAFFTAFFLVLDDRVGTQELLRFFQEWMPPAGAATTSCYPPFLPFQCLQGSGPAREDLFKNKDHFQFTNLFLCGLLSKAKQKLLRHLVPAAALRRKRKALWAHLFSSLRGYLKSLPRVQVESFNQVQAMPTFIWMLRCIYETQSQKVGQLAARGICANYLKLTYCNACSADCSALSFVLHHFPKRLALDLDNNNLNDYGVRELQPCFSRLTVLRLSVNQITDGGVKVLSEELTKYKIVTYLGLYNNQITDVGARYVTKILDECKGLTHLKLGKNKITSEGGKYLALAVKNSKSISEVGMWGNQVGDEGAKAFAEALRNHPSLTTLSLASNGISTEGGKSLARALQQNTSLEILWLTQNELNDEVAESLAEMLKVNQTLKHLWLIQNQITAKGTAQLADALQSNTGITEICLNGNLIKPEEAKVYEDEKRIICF
Experiment: Agonist activity at human NOD-1 expressed in human HEK293 cells assessed as NF-kappaB induction by spectrophotometric analysis
Assay type: functional, cell-based
Summary of the method: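 HEK-Blue cells (HEK293 stably transfected with human Nod1 and an NF-κB/AP-1-inducible secreted alkaline phosphatase reporter) were kept in selection medium with zeocin and normocin. Cells at ~10^5 cells/mL were grown to confluency and then given graded compound concentrations. Supernatant sAP was read spectrophotometrically at 620 nm with an alkaline phosphatase-specific chromogen.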

| SMILES | EC50 [nM] |
| --- | --- |
| CCCCCCCCCCCC(=O)N[C@H](CCC(=O)NC(CCCC(NC(=N)N)C(=O)O)C(=O)O)C(=O)O (stereo partly specified) | 0.622 |
| CCCCCCCCCCCC(=O)N[C@H](CCC(=O)N[C@@H](CCCCN)C(=O)O)C(=O)O | 0.57 |
| CCCCCCCCCCCC(=O)N[C@H](CCC(=O)NC(CCCC(N)C(=O)OCC)C(=O)OCC)C(=O)O (stereo partly specified) | 0.145 |
| CCCCCCCCCCCC(=O)N[C@H](CCC(=O)NCCCC[C@@H](N)C(=O)O)C(=O)O | 0.37 |

Continued by falling EC50, values first:

| EC50 [nM] | SMILES |
| --- | --- |
| 1.31 | CCCCCCCCCCCC(=O)N[C@H](CCC(=O)NC(CCCC1NC(N)=NC1=O)C(=O)O)C(=O)O (stereo partly specified) |
| 0.58 | CCCCCCCCCCCC(=O)NC(CCCC(NC(=O)CC[C@@H](NC(=O)CCCCCCCCCCC)C(=O)O)C(=O)O)C(=O)O (stereo partly specified) |
